Reference: ChEMBL document CHEMBL4257467, “Synthesis and pharmaceutical characterization of site specific mycophenolic acid-modified Xenopus glucagon-like peptide-1 analogs” (Medchemcomm, 2018)
Activity calls are given as the source filed them. *1 amine or outer side, *2 acyl side, *3 side chain or, on linkers, in order; H or OH if unused. Where a SMILES comes first, the peptide text is derived from it. Side-chain parts run from the residue outwards. The star is where a group is joined. Mycophenolyl = COc1c(C)c2c(c(O)c1C/C=C(\C)CCC(=O)*)C(=O)OC2; γGlu = O=C(O)[C@H](CCC(=O)[*:2])N[*:1]; 12Ado = NCCCCCCCCCCCC(=O)O; Ahx = NCCCCCC(=O)O

Tests used:
Albumin = Albumin (Homo sapiens, UniProt P02768); assay: Binding affinity to human serum albumin after 60 mins by ultrafiltration-based HPLC analysis; format: ADME; settings: human serum albumin, read-out: PB (converted)
Albumin, sequence (P02768 whole entry): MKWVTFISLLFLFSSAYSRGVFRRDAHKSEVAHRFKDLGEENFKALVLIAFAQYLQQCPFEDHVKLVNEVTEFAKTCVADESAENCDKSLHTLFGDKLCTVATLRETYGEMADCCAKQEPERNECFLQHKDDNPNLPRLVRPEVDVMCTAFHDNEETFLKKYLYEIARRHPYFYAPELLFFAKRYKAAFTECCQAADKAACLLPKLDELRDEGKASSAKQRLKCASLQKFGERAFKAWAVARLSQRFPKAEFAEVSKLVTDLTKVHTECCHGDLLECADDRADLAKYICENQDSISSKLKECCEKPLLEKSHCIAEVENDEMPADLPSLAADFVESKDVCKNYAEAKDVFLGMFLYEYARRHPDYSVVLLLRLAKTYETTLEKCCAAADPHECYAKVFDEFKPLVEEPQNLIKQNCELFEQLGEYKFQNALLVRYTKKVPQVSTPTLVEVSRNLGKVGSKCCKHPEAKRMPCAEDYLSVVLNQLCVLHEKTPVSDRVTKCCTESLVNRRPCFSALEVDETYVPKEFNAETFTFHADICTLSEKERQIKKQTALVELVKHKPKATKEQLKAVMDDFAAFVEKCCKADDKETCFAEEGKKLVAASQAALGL
Method in brief: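 Peptide in PBS pH 7.4 (100 μg ml−1) mixed with HSA (10 mg ml−1 in PBS), incubated 60 min at 37 °C. Ultrafiltration through 30 kDa cutoff filter, 30 min at 3500 rpm. Free compound in filtrate by HPLC. Membrane adsorption checked (<4%). Repeated three times.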

Mus musculus [1] = assay: Hypoglycemic activity in C57BL/6J m+/+ Lepr db mouse assessed as blood glucose level at 25 nmol/kg, ip pretreated for 30 mins followed by glucose challenge and measured after 15 mins by IPGTT; format: functional
Method in brief: (§1)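 Male db/db mice (30–40 g, 9 weeks, n = 6) fasted 18 h. Saline or peptide 25 nmol kg−1 ip at −30 min, ip glucose 1 g kg−1 at 0 min. Tail-vein glucose by glucometer at −30, 0, 10, 15, 30, 45, 60, 120 min. Plasma insulin by mouse insulin ELISA. AUC0–120min for glucose and insulin calculated; means ± SD.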

Mus musculus [2] = assay: Hypoglycemic activity in non-fasting C57BL/6J m+/+ Lepr db mouse assessed as rebound time from the lowest glucose level (12 mmol/L) to diabetic glucose level (>15 mmol/L) at 25 nmol/kg, ip by glucometric method; format: functional
Method in brief: (§2)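 Non-fasting male db/db mice (30–40 g, 9 weeks, n = 6) with free food and water. Single ip dose at 0 h: liraglutide 25 nmol kg−1, test peptides 25 or 100 nmol kg−1, or saline. Blood glucose by glucometer at 0, 2, 4, 6, 12, 24, 48 h. Rebound time to >15 mmol L−1 and AUC0–48h derived; means ± SD.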

Mus musculus [3] = assay: Antidiabetic activity in C57BL/6J m+/+ Lepr db mouse assessed as increase in plasma insulin AUC (0 to 120 mins) at 25 nmol/kg, ip pretreated for 30 mins followed by glucose challenge by ELISA; format: functional, organism-based; method in brief: as §1
Mus musculus [4] = assay: Antidiabetic activity in C57BL/6J m+/+ Lepr db mouse assessed as plasma insulin level at 25 nmol/kg, ip pretreated for 30 mins followed by glucose challenge and measured after 15 mins by ELISA; format: functional; method in brief: as §1
[5] = Half life in Sprague-Dawley rat plasma at 0.5 mL by LC-MS/MS analysis; format: ADME, cell-free; settings: Sprague-Dawley
Method in brief: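 Plasma from male Sprague-Dawley rats (200–250 g). Peptide in PBS pH 7.4 added to initial 1000 ng ml−1 and incubated at 37 °C for 48 h. Samples at 2, 4, 8, 12, 24, 36, 48 h precipitated with acetonitrile containing 2% formic acid, centrifuged, analysed by LC-MS/MS in MRM mode. Degradation curves in triplicate.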

Mus musculus [6] = assay: Hypoglycemic activity in non-fasting C57BL/6J m+/+ Lepr db mouse assessed as rebound time from the lowest glucose level (12 mmol/L) to diabetic glucose level (>15 mmol/L) at 100 nmol/kg, ip by glucometric method; format: functional; method in brief: as §2
[7] = target: Glucagon-like peptide 1 receptor (Homo sapiens, UniProt P43220); assay: Agonist activity at human GLP1 receptor expressed in HEK293 cells assessed as increase in cAMP level after 30 mins by HTRF method; format: functional, cell-based
Glucagon-like peptide 1 receptor, sequence (P43220 whole entry): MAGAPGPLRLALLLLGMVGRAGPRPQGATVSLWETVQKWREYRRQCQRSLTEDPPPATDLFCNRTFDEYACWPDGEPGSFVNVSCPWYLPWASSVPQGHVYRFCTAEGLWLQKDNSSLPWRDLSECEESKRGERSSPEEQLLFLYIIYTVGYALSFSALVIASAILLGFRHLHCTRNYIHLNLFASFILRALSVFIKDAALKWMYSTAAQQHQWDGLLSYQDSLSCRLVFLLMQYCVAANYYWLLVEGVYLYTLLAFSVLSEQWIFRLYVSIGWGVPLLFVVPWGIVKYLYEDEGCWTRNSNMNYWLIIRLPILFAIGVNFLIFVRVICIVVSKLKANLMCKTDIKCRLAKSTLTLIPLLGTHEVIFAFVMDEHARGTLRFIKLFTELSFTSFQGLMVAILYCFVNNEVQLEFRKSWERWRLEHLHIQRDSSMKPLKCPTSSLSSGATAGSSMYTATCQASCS
Method in brief: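 HEK293 cells stably expressing human GLP-1 receptor, thawed, suspended in DMEM with 20 mM HEPES, 2 mM L-Glu, 0.5% FBS, 1% pen-strep. Compounds dissolved in DMSO, diluted in assay buffer to 1 × 10−13–1 × 10−6 M final, 30 min at 37 °C in 5% CO2. cAMP read by HTRF. EC50 as means ± SD of three individual experiments, n = 3.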

Mus musculus [8] = assay: Antidiabetic activity in Kunming mouse assessed as reduction in blood glucose AUC at 25 nmol/kg, ip pretreated for 30 mins followed by glucose-challenge and measured after 15 to 120 mins by IPGTT; format: functional, organism-based
Method in brief: (§3)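 Male Kunming mice (20–25 g, n = 6) fasted overnight. Peptide or saline 25 nmol kg−1 ip at −30 min, ip glucose 2 g kg−1 at 0 min. Tail-vein blood glucose by glucometer at −30, 0, 15, 30, 60 and 120 min. Glucose AUC0–120min calculated; means ± SD.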

Mus musculus [9] = assay: Antidiabetic activity in Kunming mouse assessed as reduction in blood glucose level at 25 nmol/kg, ip pretreated for 30 mins followed by glucose-challenge and measured after 15 to 120 mins by IPGTT; format: functional, organism-based; method in brief: as §3
Mus musculus [10] = assay: Hypoglycemic activity in non-fasting C57BL/6J m+/+ Lepr db mouse assessed as reduction in blood glucose AUC (0 to 48 hrs) at 25 to 100 nmol/kg, ip by glucometric method; format: functional, organism-based; method in brief: as §2
Mus musculus [11] = assay: Antidiabetic activity in C57BL/6J m+/+ Lepr db mouse assessed as reduction in body weight gain at 50 nmol/kg, ip administered once daily for 5 weeks measured every 4 days during compound dosing relative to control; format: functional; parameters: scale not given: the % may be the effect or the level left
Mus musculus [12] = assay: Antidiabetic activity in C57BL/6J m+/+ Lepr db mouse assessed as reduction in blood glucose AUC (0 to 120 mins) at 50 nmol/kg, ip administered once daily for 5 weeks followed by glucose challenge by IPGTT; format: functional, organism-based
Mus musculus [13] = assay: Hypoglycemic activity in C57BL/6J m+/+ Lepr db mouse assessed as reduction in fasting blood glucose level at 25 nmol/kg, ip pretreated for 30 mins followed by glucose challenge at 6 hrs interval for 24 hrs and measured up to 3 hrs by OGTT; format: functional, organism-based
Method in brief: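 Male db/db mice (30–40 g, 9 weeks, n = 6) fasted 18 h, given saline or peptide 25 nmol kg−1 ip at −0.5 h. Oral glucose 1.5 g kg−1 at 0 h, repeated every 6 h (6, 12, 18 h) over 24 h. Blood glucose by glucometer at 0, 0.25, 0.5, 1, 2 and 3 h after each load.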

Mus musculus [14] = assay: Antidiabetic activity in C57BL/6J m+/+ Lepr db mouse assessed as change in blood glucose level at 50 nmol/kg, ip administered once daily for 5 weeks followed by glucose challenge measured after 15 to 120 mins by IPGTT; format: functional, organism-based
Mus musculus [15] = assay: Antidiabetic activity in C57BL/6J m+/+ Lepr db mouse assessed as serum triglyceride level at 50 nmol/kg, ip administered once daily for 5 weeks (reference value: 2.3 +/- 0.3 mmol/L); format: functional
Mus musculus [16] = assay: Antidiabetic activity in C57BL/6J m+/+ Lepr db mouse assessed as serum total cholesterol level at 50 nmol/kg, ip administered once daily for 5 weeks (reference value: 6.5 +/- 0.4 mmol/L); format: functional
Mus musculus [17] = assay: Antidiabetic activity in C57BL/6J m+/+ Lepr db mouse assessed as non-fasting blood glucose levels at 50 nmol/kg, ip administered once daily for 5 weeks measured every 4 days during compound dosing; format: functional
Mus musculus [18] = assay: Hepatotoxicity in C57BL/6J m+/+ Lepr db mouse assessed as serum AST level at 50 nmol/kg, ip administered once daily for 5 weeks (reference value: 75 +/- 7.4 IU/L); format: toxicity, organism-based; settings: in vivo, 840 h
Mus musculus [19] = assay: Hypoglycemic activity in C57BL/6J m+/+ Lepr db mouse assessed as blood glucose AUC (0 to 120 mins) at 25 nmol/kg, ip pretreated for 30 mins followed by glucose challenge by IPGTT; format: functional, organism-based; method in brief: as §1
Mus musculus [20] = assay: Antidiabetic activity in C57BL/6J m+/+ Lepr db mouse assessed as increase in non-fasting plasma insulin levels at 50 nmol/kg, ip administered once daily for 5 weeks measured every 4 days during compound dosing; format: functional, organism-based
Mus musculus [21] = assay: Hepatotoxicity in C57BL/6J m+/+ Lepr db mouse assessed as serum ALT level at 50 nmol/kg, ip administered once daily for 5 weeks (reference value: 61.4 +/- 10 IU/L); format: toxicity, organism-based; settings: in vivo, 840 h
Mus musculus [22] = assay: Toxicity in C57BL/6J m+/+ Lepr db mouse assessed as HDL-cholesterol level at 50 nmol/kg, ip administered once daily for 5 weeks (reference value: 1.7 +/- 0.3 mmol/L); format: organism-based; settings: in vivo, 840 h
Mus musculus [23] = assay: Antidiabetic activity in C57BL/6J m+/+ Lepr db mouse assessed as reduction in food intake at 50 nmol/kg, ip administered once daily for 5 weeks measured every 4 days during compound dosing; format: functional, organism-based
Mus musculus [24] = assay: Antidiabetic activity in C57BL/6J m+/+ Lepr db mouse assessed as reduction in glycated hemoglobin level at 50 nmol/kg, ip administered once daily for 5 weeks relative to control; format: functional; parameters: scale not given: the % may be the effect or the level left
Mus musculus [25] = assay: Antidiabetic activity in C57BL/6J m+/+ Lepr db mouse assessed as serum LDL-cholesterol level at 50 nmol/kg, ip administered once daily for 5 weeks (reference value: 2.2 +/- 0.3 mmol/L); format: functional

CC[C@H](C)[C@H](NC(=O)[C@H](CC(C)C)NC(=O)[C@H](Cc1c[nH]c2ccccc12)NC(=O)[C@H](CCC(=O)O)NC(=O)[C@@H](NC(=O)[C@H](Cc1ccccc1)NC(=O)[C@H](CCC(=O)O)NC(=O)[C@H](CCCCNC(=O)CC[C@H](NC(=O)CCCCCCCCCCCNC(=O)CC/C(C)=C/Cc1c(O)c2c(c(C)c1OC)COC2=O)C(=O)O)NC(=O)[C@H](C)NC(=O)[C@H](C)NC(=O)[C@H](CCC(=O)O)NC(=O)[C@H](CCC(=O)O)NC(=O)[C@H](CCC(=O)O)NC(=O)[C@H](CC(C)C)NC(=O)[C@H](Cc1ccc(O)cc1)NC(=O)[C@H](CCC(=O)O)NC(=O)[C@@H](NC(=O)[C@@H](NC(=O)[C@H](CC(=O)O)NC(=O)[C@H](CC(N)=O)NC(=O)[C@@H](NC(=O)[C@H](Cc1ccc(O)cc1)NC(=O)[C@@H](NC(=O)CNC(=O)[C@H](CCC(=O)O)NC(=O)CNC(=O)[C@@H](N)Cc1cnc[nH]1)[C@@H](C)O)[C@@H](C)O)C(C)C)[C@@H](C)O)[C@@H](C)CC)C(=O)N[C@@H](CCCCN)C(=O)NCC(=O)N[C@@H](CCCCN)C(=O)N1CCC[C@H]1C(=O)N[C@@H](CO)C(=O)N[C@@H](CO)C(=O)NCC(=O)N[C@@H](C)C(=O)N1CCC[C@H]1C(=O)N1CCC[C@H]1C(=O)N1CCC[C@H]1C(=O)N[C@@H](CO)C(=O)O (H-HGEGTYTNDVTEYLEEEAAK([γGlu-12Ado-Mycophenolyl])EFIEWLIKGKPSSGAPPPS-OH)
fraction unbound at 1 h (Albumin): 0.152
Activity (Mus musculus [1]): 1.24e+07 nmol/L
Time (Mus musculus [2]): 18.9 h
Activity (Mus musculus [3]): Active
Activity (Mus musculus [4]): 16.5 mIU/L
half-life [5]: 34.2 h
Time (Mus musculus [6]): 30.4 h
EC50 [7]: 5.2 nM
Activity (Mus musculus [8]): Active
Activity (Mus musculus [9]): Active
Activity (Mus musculus [10]): Active

H-HGEGTYTNDVTEYLEEEAAK([γGlu-12Ado-Mycophenolyl])EFIEWLIKGKPSSGAPPSKKKKKK-OH
fraction unbound at 1 h (Albumin): 0.146
Activity (Mus musculus [11]): 55%
Activity (Mus musculus [12]): Active
Activity (Mus musculus [13]): Active
Activity (Mus musculus [14]): Active
Activity (Mus musculus [1]): 1.07e+07 nmol/L
Activity (Mus musculus [15]): 1.4 mmol/L
Activity (Mus musculus [16]): 4.5 mmol/L
Activity (Mus musculus [17]): 11.2 to 14.9 mmol/L
Time (Mus musculus [2]): 23.8 h
Activity (Mus musculus [3]): Active
Activity (Mus musculus [4]): 18 mIU/L
half-life [5]: 39.8 h
Time (Mus musculus [6]): 38.4 h
EC50 [7]: 3.1 nM
Activity (Mus musculus [8]): Active
Activity (Mus musculus [18]): 62.4 IU/L
Activity (Mus musculus [9]): Active
Activity (Mus musculus [19]): Active
Activity (Mus musculus [10]): Active
Activity (Mus musculus [20]): Active
Activity (Mus musculus [21]): 56.9 IU/L
Activity (Mus musculus [22]): 1.6 mmol/L
Activity (Mus musculus [23]): Active
Activity (Mus musculus [24]): 6.7%
Activity (Mus musculus [25]): 1.4 mmol/L

H-HGEGTYTNDVTEYLEEEAAK([γGlu-Ahx-Mycophenolyl])EFIEWLIKGKPSSGAPPSKKKKKK-OH
fraction unbound at 1 h (Albumin): 0.361
half-life [5]: 22.1 h
EC50 [7]: 2.8 nM
Activity (Mus musculus [8]): Active
Activity (Mus musculus [9]): Active

SEMAGLUTIDE
Activity (Mus musculus [1]): 1.1e+07 nmol/L
Activity (Mus musculus [3]): Active
Activity (Mus musculus [4]): 17.2 mIU/L
Activity (Mus musculus [8]): Active
Activity (Mus musculus [9]): Active
